Measurements from ChEMBL document CHEMBL1142180, “First characterization of fluoroquinolone resistance in Streptococcus suis” (2007).
In brackets after ≈: the same amount, converted by molar mass.

Key:
Format in all cases: functional
Streptococcus suis [1] = assay: Antibacterial activity against Streptococcus suis BB1012 isolate after 24 hrs
Method in brief: (§1)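 Broth microdilution MIC assay against S. suis collection strain or Spanish/South American swine clinical isolates, incubated at 37°C for 24 h; MIC reported in μg/ml.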

Streptococcus suis [2] = assay: Antibacterial activity against Streptococcus suis BB1009 isolate in presence of 10 ug/ml reserpine after 24 hrs
Method in brief: (§2)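 Clinical swine S. suis isolates; MIC by microdilution, 37°C for 24 h, ciprofloxacin tested with reserpine added; MIC reported in μg/ml.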

Streptococcus suis [3] = assay: Antibacterial activity against Streptococcus suis BB1006 isolate in presence of 10 ug/ml reserpine after 24 hrs; method in brief: as §1
Streptococcus suis [4] = assay: Antibacterial activity against Streptococcus suis BB1012 isolate in presence of 10 ug/ml reserpine after 24 hrs; method in brief: as §2
Streptococcus suis [5] = assay: Antibacterial activity against Streptococcus suis BB1013 isolate in presence of 10 ug/ml reserpine after 24 hrs; method in brief: as §2
Streptococcus suis [6] = assay: Antibacterial activity against Streptococcus suis BB1002 isolate in presence of 10 ug/ml reserpine after 24 hrs; method in brief: as §1
Streptococcus suis [7] = assay: Antibacterial activity against Streptococcus suis BB1001 isolate after 24 hrs; method in brief: as §1
Streptococcus suis [8] = assay: Antibacterial activity against Streptococcus suis BB1004 isolate in presence of 10 ug/ml reserpine after 24 hrs; method in brief: as §1
Streptococcus suis [9] = assay: Antibacterial activity against Streptococcus suis BB1010 isolate in presence of 10 ug/ml reserpine after 24 hrs; method in brief: as §2
Streptococcus suis [10] = assay: Antibacterial activity against Streptococcus suis BB1011 isolate in presence of 10 ug/ml reserpine after 24 hrs; method in brief: as §2
Streptococcus suis [11] = assay: Antibacterial activity against Streptococcus suis BB1016 isolate after 24 hrs; method in brief: as §1
Streptococcus suis [12] = assay: Antibacterial activity against Streptococcus suis BB1006 isolate after 24 hrs; method in brief: as §1
Streptococcus suis [13] = assay: Antibacterial activity against Streptococcus suis BB1008 isolate after 24 hrs; method in brief: as §1
Streptococcus suis [14] = assay: Antibacterial activity against Streptococcus suis BB1011 isolate after 24 hrs
Streptococcus suis [15] = assay: Antibacterial activity against Streptococcus suis BB1003 isolate after 24 hrs; method in brief: as §1
Streptococcus suis [16] = assay: Antibacterial activity against Streptococcus suis BB1016 isolate in presence of 10 ug/ml reserpine after 24 hrs; method in brief: as §2
Streptococcus suis [17] = assay: Antibacterial activity against Streptococcus suis BB1013 isolate after 24 hrs; method in brief: as §1
Streptococcus suis [18] = assay: Antibacterial activity against Streptococcus suis BB1004 isolate after 24 hrs; method in brief: as §1
Streptococcus suis [19] = assay: Antibacterial activity against Streptococcus suis BB1010 isolate after 24 hrs; method in brief: as §1
Streptococcus suis [20] = assay: Antibacterial activity against Streptococcus suis BB1003 isolate in presence of 10 ug/ml reserpine after 24 hrs; method in brief: as §1
Streptococcus suis [21] = assay: Antibacterial activity against Streptococcus suis BB1015 isolate in presence of 10 ug/ml reserpine after 24 hrs; method in brief: as §2
Streptococcus suis [22] = assay: Antibacterial activity against Streptococcus suis BB1017 isolate after 24 hrs; method in brief: as §1
Streptococcus suis [23] = assay: Antibacterial activity against Streptococcus suis BB1014 isolate in presence of 10 ug/ml reserpine after 24 hrs; method in brief: as §2
Streptococcus suis [24] = assay: Antibacterial activity against Streptococcus suis BB1002 isolate after 24 hrs; method in brief: as §1
Streptococcus suis [25] = assay: Antibacterial activity against Streptococcus suis BB1005 isolate in presence of 10 ug/ml reserpine after 24 hrs; method in brief: as §1
Streptococcus suis [26] = assay: Antibacterial activity against Streptococcus suis ATCC 43765 in presence of 10 ug/ml reserpine after 24 hrs; conditions: ATCC 43765, 24 h; method in brief: as §1
Streptococcus suis [27] = assay: Antibacterial activity against Streptococcus suis BB1005 isolate after 24 hrs; method in brief: as §1
Streptococcus suis [28] = assay: Antibacterial activity against Streptococcus suis BB1001 isolate in presence of 10 ug/ml reserpine after 24 hrs; method in brief: as §1
Streptococcus suis [29] = assay: Antibacterial activity against Streptococcus suis ATCC 43765 after 24 hrs; conditions: ATCC 43765, 24 h; method in brief: as §1
Streptococcus suis [30] = assay: Antibacterial activity against Streptococcus suis BB1015 isolate after 24 hrs; method in brief: as §1
Streptococcus suis [31] = assay: Antibacterial activity against Streptococcus suis BB1014 isolate after 24 hrs; method in brief: as §1
Streptococcus suis [32] = assay: Antibacterial activity against Streptococcus suis BB1017 isolate in presence of 10 ug/ml reserpine after 24 hrs; method in brief: as §2
Streptococcus suis [33] = assay: Antibacterial activity against Streptococcus suis BB1007 isolate in presence of 10 ug/ml reserpine after 24 hrs; method in brief: as §1
Streptococcus suis [34] = assay: Antibacterial activity against Streptococcus suis BB1008 isolate in presence of 10 ug/ml reserpine after 24 hrs; method in brief: as §1
Streptococcus suis [35] = assay: Antibacterial activity against Streptococcus suis BB1009 isolate after 24 hrs; method in brief: as §1
Streptococcus suis [36] = assay: Antibacterial activity against Streptococcus suis BB1007 isolate after 24 hrs; method in brief: as §1

Row | Compound | MIC (Streptococcus suis [1]) | MIC (Streptococcus suis [7]) | MIC (Streptococcus suis [11]) | MIC (Streptococcus suis [12]) | MIC (Streptococcus suis [13]) | MIC (Streptococcus suis [14]) | MIC (Streptococcus suis [15]) | MIC (Streptococcus suis [17]) | MIC (Streptococcus suis [18]) | MIC (Streptococcus suis [19]) | MIC (Streptococcus suis [22]) | MIC (Streptococcus suis [24]) | MIC (Streptococcus suis [27]) | MIC (Streptococcus suis [29]) | MIC (Streptococcus suis [30]) | MIC (Streptococcus suis [31]) | MIC (Streptococcus suis [35]) | MIC (Streptococcus suis [36]) | further results
1 | O=C(O)c1cn(C2CC2)c2cc(N3CCNCC3)c(F)cc2c1=O [CIPROFLOXACIN] | 32 µg/mL (≈ 96.6 µM) | 0.5 µg/mL (≈ 1.51 µM) | 32 µg/mL (≈ 96.6 µM) | 2 µg/mL (≈ 6.04 µM) | 64 µg/mL (≈ 193 µM) | 16 µg/mL (≈ 48.3 µM) | 0.5 µg/mL (≈ 1.51 µM) | 64 µg/mL (≈ 193 µM) | 0.5 µg/mL (≈ 1.51 µM) | 32 µg/mL (≈ 96.6 µM) | 64 µg/mL (≈ 193 µM) | 0.5 µg/mL (≈ 1.51 µM) | 0.5 µg/mL (≈ 1.51 µM) | 0.5 µg/mL (≈ 1.51 µM) | 32 µg/mL (≈ 96.6 µM) | 64 µg/mL (≈ 193 µM) | 32 µg/mL (≈ 96.6 µM) | – | MIC (Streptococcus suis [2]): 16 µg/mL; MIC (Streptococcus suis [3]): 1 µg/mL; MIC (Streptococcus suis [4]): 16 µg/mL; MIC (Streptococcus suis [5]): 16 µg/mL; MIC (Streptococcus suis [6]): 0.5 µg/mL; MIC (Streptococcus suis [8]): 0.5 µg/mL; MIC (Streptococcus suis [9]): 16 µg/mL; MIC (Streptococcus suis [10]): 16 µg/mL; MIC (Streptococcus suis [16]): 16 µg/mL; MIC (Streptococcus suis [20]): 0.5 µg/mL; MIC (Streptococcus suis [21]): 16 µg/mL; MIC (Streptococcus suis [23]): 16 µg/mL; MIC (Streptococcus suis [25]): 0.5 µg/mL; MIC (Streptococcus suis [26]): 0.5 µg/mL; MIC (Streptococcus suis [28]): 0.5 µg/mL; MIC (Streptococcus suis [32]): 16 µg/mL; MIC (Streptococcus suis [33]): 4 µg/mL; MIC (Streptococcus suis [34]): 32 µg/mL
2 | CCN1CCN(c2cc3c(cc2F)c(=O)c(C(=O)O)cn3C2CC2)CC1 [ENROFLOXACIN] | 8 µg/mL (≈ 22.3 µM) | 0.5 µg/mL (≈ 1.39 µM) | 8 µg/mL (≈ 22.3 µM) | 1 µg/mL (≈ 2.78 µM) | 32 µg/mL (≈ 89 µM) | 16 µg/mL (≈ 44.5 µM) | 0.5 µg/mL (≈ 1.39 µM) | 8 µg/mL (≈ 22.3 µM) | 0.5 µg/mL (≈ 1.39 µM) | 32 µg/mL (≈ 89 µM) | 16 µg/mL (≈ 44.5 µM) | 0.5 µg/mL (≈ 1.39 µM) | 0.25 µg/mL (≈ 0.696 µM) | 0.5 µg/mL (≈ 1.39 µM) | 16 µg/mL (≈ 44.5 µM) | 16 µg/mL (≈ 44.5 µM) | 16 µg/mL (≈ 44.5 µM) | 4 µg/mL (≈ 11.1 µM) | –
3 | C[C@H]1COc2c(N3CCN(C)CC3)c(F)cc3c(=O)c(C(=O)O)cn1c23.C[C@H]1COc2c(N3CCN(C)CC3)c(F)cc3c(=O)c(C(=O)O)cn1c23.O [LEVOFLOXACIN] | 16 µg/mL | 1 µg/mL | 32 µg/mL | 1 µg/mL | 16 µg/mL | 16 µg/mL | 0.5 µg/mL | 16 µg/mL | 1 µg/mL | 32 µg/mL | 64 µg/mL | 1 µg/mL | 0.5 µg/mL | 1 µg/mL | 16 µg/mL | 32 µg/mL | 16 µg/mL | 2 µg/mL | –
4 | CCn1cc(C(=O)O)c(=O)c2ccc(C)nc21 [NALIDIXIC ACID] | > 64 µg/mL | > 64 µg/mL | > 64 µg/mL | > 64 µg/mL | > 64 µg/mL | > 64 µg/mL | > 64 µg/mL | > 64 µg/mL | > 64 µg/mL | > 64 µg/mL | > 64 µg/mL | > 64 µg/mL | > 64 µg/mL | > 64 µg/mL | > 64 µg/mL | > 64 µg/mL | > 64 µg/mL | > 64 µg/mL | –
5 | CCn1cc(C(=O)O)c(=O)c2cc(F)c(N3CCNCC3)cc21 [NORFLOXACIN] | > 64 µg/mL | 2 µg/mL (≈ 6.26 µM) | > 64 µg/mL | 32 µg/mL (≈ 100 µM) | > 64 µg/mL | 32 µg/mL (≈ 100 µM) | 4 µg/mL (≈ 12.5 µM) | > 64 µg/mL | 2 µg/mL (≈ 6.26 µM) | > 64 µg/mL | > 64 µg/mL | 2 µg/mL (≈ 6.26 µM) | 4 µg/mL (≈ 12.5 µM) | 4 µg/mL (≈ 12.5 µM) | > 64 µg/mL | > 64 µg/mL | 32 µg/mL (≈ 100 µM) | 16 µg/mL (≈ 50.1 µM) | –
